From ChEMBL document CHEMBL1128507, “Design and synthesis of potent retinoid X receptor selective ligands that induce apoptosis in leukemia cells” (J Med Chem, 1995)

How the values were obtained:
[1] = target: T1, Retinoic acid receptor RXR-alpha (Homo sapiens, UniProt P19793); assay: Ability to bind directly to Retinoic acid receptor RXR-alpha was evaluated in a competitive binding assay.
T1 sequence (P19793 whole entry): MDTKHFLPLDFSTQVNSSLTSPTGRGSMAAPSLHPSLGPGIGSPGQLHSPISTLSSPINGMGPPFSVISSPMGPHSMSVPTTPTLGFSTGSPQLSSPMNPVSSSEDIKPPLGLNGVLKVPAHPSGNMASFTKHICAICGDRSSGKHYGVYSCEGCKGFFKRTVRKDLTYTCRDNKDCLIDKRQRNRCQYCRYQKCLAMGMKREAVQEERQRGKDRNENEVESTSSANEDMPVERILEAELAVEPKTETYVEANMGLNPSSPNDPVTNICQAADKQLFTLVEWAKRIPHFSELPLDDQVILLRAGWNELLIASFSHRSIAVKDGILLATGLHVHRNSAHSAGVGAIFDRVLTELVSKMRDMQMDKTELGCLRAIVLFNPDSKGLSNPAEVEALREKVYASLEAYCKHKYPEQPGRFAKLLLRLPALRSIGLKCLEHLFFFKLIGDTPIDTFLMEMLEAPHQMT

[2] = target: T1, Retinoic acid receptor RXR-alpha; assay: Ability to activate gene expression at Retinoic acid receptor RXR-alpha was evaluated in a cotransfection assay.
[3] = target: T2, Retinoic acid receptor RXR-gamma (Mus musculus, UniProt P28705); assay: Binding affinity to Retinoic acid receptor RXR-gamma was evaluated in a competitive binding assay.
T2 sequence (P28705 whole entry): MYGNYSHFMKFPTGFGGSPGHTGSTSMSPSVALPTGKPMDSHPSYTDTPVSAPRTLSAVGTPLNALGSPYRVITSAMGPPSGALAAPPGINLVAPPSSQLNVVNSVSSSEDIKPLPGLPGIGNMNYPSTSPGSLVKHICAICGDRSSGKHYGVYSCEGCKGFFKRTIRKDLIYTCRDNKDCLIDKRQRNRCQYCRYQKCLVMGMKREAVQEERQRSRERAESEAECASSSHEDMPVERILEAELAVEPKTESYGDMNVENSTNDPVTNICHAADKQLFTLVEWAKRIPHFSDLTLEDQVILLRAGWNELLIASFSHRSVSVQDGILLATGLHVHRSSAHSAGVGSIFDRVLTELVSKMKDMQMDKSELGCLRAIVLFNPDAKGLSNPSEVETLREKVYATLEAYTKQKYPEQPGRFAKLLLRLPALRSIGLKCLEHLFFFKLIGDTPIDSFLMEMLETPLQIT
Summary of the method: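 Receptor from baculovirus. Competition binding used [3H]-9-cis-RA as the radioligand for RXRs. Kd was calculated with the Cheng-Prussof equation. Values are mean ± SEM of about three experiments, or a single experiment in triplicate.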

[4] = target: T2, Retinoic acid receptor RXR-gamma; assay: Ability to activate gene expression at Retinoic acid receptor RXR-gamma was evaluated in a cotransfection assay.
Summary of the method: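 CV-1 cells cotransfected with the RXR-gamma receptor, using an automated 96-well format. Values are either one experiment in triplicate or the mean ± SEM of at least two experiments, each in triplicate.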

[5] = target: T3, Retinoic acid receptor RXR-beta (Mus musculus, UniProt P28704); assay: Binding affinity to Retinoic acid receptor RXR-beta was determined in a competitive binding assay.
T3 sequence (P28704 whole entry): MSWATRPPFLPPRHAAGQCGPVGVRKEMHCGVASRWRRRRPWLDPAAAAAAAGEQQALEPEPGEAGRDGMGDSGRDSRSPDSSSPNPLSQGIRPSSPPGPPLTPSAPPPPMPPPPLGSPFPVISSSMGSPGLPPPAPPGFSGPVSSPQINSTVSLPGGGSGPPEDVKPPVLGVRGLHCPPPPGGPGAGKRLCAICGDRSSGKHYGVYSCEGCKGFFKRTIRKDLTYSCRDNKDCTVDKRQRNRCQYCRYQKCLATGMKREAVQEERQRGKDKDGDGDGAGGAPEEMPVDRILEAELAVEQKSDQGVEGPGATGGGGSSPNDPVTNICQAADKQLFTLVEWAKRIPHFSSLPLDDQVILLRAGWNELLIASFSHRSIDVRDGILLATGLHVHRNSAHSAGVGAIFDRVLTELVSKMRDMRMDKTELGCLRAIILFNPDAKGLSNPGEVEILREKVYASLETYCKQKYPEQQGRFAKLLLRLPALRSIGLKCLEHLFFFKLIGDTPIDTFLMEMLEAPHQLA

[6] = target: T3, Retinoic acid receptor RXR-beta; assay: Ability to activate gene expression at Retinoic acid receptor RXR-beta was evaluated in a cotransfection assay.

Structure (SMILES) | Kd [1] [nM] | EC50 [2] [nM] | Kd [3] [nM] | EC50 [4] [nM] | Kd [5] [nM] | EC50 [6] [nM]
Cc1cc2c(cc1Oc1ccc(C(=O)O)cc1)C(C)(C)CCC2(C)C | 520 | 1000 | 450 | 430 | 770 | 1900
Cc1cc2c(cc1C(=O)c1ccccc1C(=O)O)C(C)(C)CCC2(C)C | > 1000 | > 10000 | > 1000 | > 10000 | > 1000 | > 10000
Cc1cc2c(cc1C1(c3ccc(C(=O)O)cc3)CO1)C(C)(C)CCC2(C)C (configuration not stated) | 670 | 51 | 547 | 47 | 190 | 67
C=C(c1ccc(C(=O)O)cc1)c1cc2c(cc1C)CCCC2(C)C | > 1000 | 2400 | > 1000 | 2600 | > 1000 | 2400
Cc1cc2c(cc1C(=O)c1cccc(C(=O)O)c1)C(C)(C)CCC2(C)C | > 1000 | > 10000 | > 1000 | > 10000 | > 1000 | > 10000
C=C(c1ccc(C(=O)O)cc1)c1cc2c(cc1C)C(C)(C)CCC2 | 1160 | 1200 | 1740 | 600 | 853 | 770
Cc1cc2c(cc1C(C)(C)c1ccc(C(=O)O)cc1)C(C)(C)CCC2(C)C | > 1000 | 650 | > 1000 | 650 | > 1000 | 1900
Cc1cc2c(cc1Cc1ccc(C(=O)O)cc1)C(C)(C)CCC2(C)C | > 1000 | 460 | > 1000 | 440 | > 1000 | 1200

Stronger by Kd [1], values ahead:

Kd [1] [nM] | EC50 [2] [nM] | Kd [3] [nM] | EC50 [4] [nM] | Kd [5] [nM] | EC50 [6] [nM] | Structure (SMILES)
176 | 300 | 283 | 500 | 291 | 280 | C=C(c1ccc(C(=O)O)cc1)c1cc2c(cc1C)C(C)(C)C(C)C2(C)C (configuration not stated)
110 | 470 | 200 | 340 | 150 | 310 | Cc1cc2c(cc1C(C)c1ccc(C(=O)O)cc1)C(C)(C)CCC2(C)C (configuration not stated)
50 | 300 | 150 | 240 | 160 | 130 | CC(C)=C(c1ccc(C(=O)O)cc1)c1cc2c(cc1C)C(C)(C)CCC2(C)C
46 | 26 | 25 | 17 | 70 | 22 | Cc1cc2c(cc1C1(c3ccc(C(=O)O)cc3)CC1)C(C)(C)CCC2(C)C
